Data from ChEMBL document CHEMBL4513216, “Probing the Open Global Health Chemical Diversity Library for Multistage-Active Starting Points for Next-Generation Antimalarials” (ACS Infect Dis, 2020).

Assay: Toxicity liver stage against HepG2, at 10uM
Assay type: cell-based
Design: test concentration 10 uM, cell line HepG2-A16-CD81EGFP
Details: human, HepG2-A16-CD81EGFP cells; read-out: INHIBITION
Outline: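 Uninfected HepG2-A16-CD81EGFP cells, 3 × 10^3 per well, 1536-well, plated on prespotted compound at 10 μM final, parasite-free screening media added to match infected plates; puromycin 10 μM positive, DMSO 0.5% negative; run in parallel with 48 h PbLuc assay at 37 °C, 5% CO2; viability by CellTiter-Glo luminescence, normalized to controls.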
`O=C1NC[C@H]2CN(C3CCOCC3)CCN12` showed a cytotoxicity at 10 µM of -1.95%.
`COc1ccccc1N1CCN(C(=O)CCn2ccc(C)n2)CC1` showed a cytotoxicity at 10 µM of -3.24%.
Compound `Cc1ccc(NC(=O)c2ccc(=O)n(CC(=O)NC3CCCC3)n2)cc1` has a cytotoxicity at 10 µM of -3.63%.
In the case of `Cc1n[nH]c2c1C(c1cc(F)cc(F)c1)SCC(=O)N2` (configuration not stated), the cytotoxicity at 10 µM is reported as 2.03%.
For `O=C(Nc1nc[nH]n1)c1cc(-c2ccc(F)cc2)n[nH]1`, the cytotoxicity at 10 µM was -5.4%.
`COc1ccc2c(ccn2CC(=O)Nc2n[nH]c(CC(C)C)n2)c1` gave a cytotoxicity at 10 µM of -6.19%.
Compound `O=C(NCC1(CO)CC1)c1ccccc1F` has a cytotoxicity at 10 µM of 9.99%.
Compound `COc1ccc(S(=O)(=O)NCCC(O)c2cccs2)c(C)c1` (configuration not stated) has a cytotoxicity at 10 µM of -1.13%.
`CCN1C(=O)C[C@@H]2[C@@H]1CCN2S(=O)(=O)c1ccccc1` gave a cytotoxicity at 10 µM of 2.55%.
In the case of `Cc1ccc(C(=O)N2CCc3ncc(Cn4cccn4)n3CC2)o1`, the cytotoxicity at 10 µM is reported as 2.31%.
Compound `CN(C)CCCNC(=O)c1ccc(Cl)cc1Cl` has a cytotoxicity at 10 µM of -21%.
Compound `Cc1ncsc1CN1CC[C@H]2C[C@H](c3ccncn3)O[C@@H]2C1` has a cytotoxicity at 10 µM of 4.87%.
`Cc1cc(NC(=O)Cn2ncc(Br)c2C)no1` gave a cytotoxicity at 10 µM of 4.12%.
Work on `CCn1nccc1CNC(=O)C1CCCCC1` yielded a cytotoxicity at 10 µM of -0.488%.
Compound `CCc1nc(Nc2cccc(C(=O)NC)c2)c2c(n1)c(C)nn2CC` has a cytotoxicity at 10 µM of 1.41%.
Work on `Cc1noc(C)c1S(=O)(=O)N(C)Cc1nn(C)c(Cl)c1Cl` yielded a cytotoxicity at 10 µM of -6.01%.
`COc1cc(CC2CC(C(N)=O)=NO2)cc2c1OCO2` (configuration not stated) gave a cytotoxicity at 10 µM of 5.32%.
Work on `O=C(NCCc1cc(N2CCOCC2)nc(NC2CC2)n1)C1CCCO1` (configuration not stated) yielded a cytotoxicity at 10 µM of 2.61%.
For `c1cncc(CN2CCCCC2c2ccc(Nc3cnccn3)nc2)c1` (configuration not stated), the cytotoxicity at 10 µM was 4.41%.
`CC(=O)N(C)Cc1cncc(C2CCCN2C2CCOCC2)n1` (configuration not stated) gave a cytotoxicity at 10 µM of -5.34%.
In the case of `COCCC(=O)N1CCC(c2cc3ncc(C)nc3[nH]2)CC1`, the cytotoxicity at 10 µM is reported as -8.86%.
In the case of `COc1ccc(C(=O)N2C[C@@H](c3ccccc3)[C@@H]3NCCCC[C@@H]32)cc1`, the cytotoxicity at 10 µM is reported as -23.3%.
Work on `COCCOCC(=O)N1C[C@@H]2CC[C@H](Oc3ccccc3F)[C@@H]2C1` yielded a cytotoxicity at 10 µM of -1.96%.
`O=C(CCc1cccnc1)N1CCC(c2cnccn2)CC1` gave a cytotoxicity at 10 µM of -10.4%.
`CNCC(=O)N1CCCC(c2ccnc(Nc3cnccn3)n2)C1` (configuration not stated) gave a cytotoxicity at 10 µM of -11.6%.
`CCOc1ccc(C(=O)CC(SC2CCCCC2)C(=O)O)cc1` (configuration not stated) gave a cytotoxicity at 10 µM of 6.73%.
In the case of `CC(C)NC(=O)CCNC(=O)c1c(Br)c2ccccc2n1C`, the cytotoxicity at 10 µM is reported as 8.59%.
In the case of `Cc1csc(CNc2cnc3c(c2)c(C)nn3C)n1`, the cytotoxicity at 10 µM is reported as 0.739%.
Compound `Cc1nc(C(C)C)sc1C(C)N(C)C(=O)c1ccc(=O)n(C)c1` (configuration not stated) has a cytotoxicity at 10 µM of 1.46%.
`NC(=O)CC1CCN(Cc2ccccc2OCC(F)(F)F)CC1` showed a cytotoxicity at 10 µM of -0.535%.
With `c1ccc2nc(N3CCCC3)c(NCc3nnc4n3CCC4)nc2c1` the cytotoxicity at 10 µM was 6.9%.
`CCc1nc(CCNc2ncccc2S(N)(=O)=O)sc1C` showed a cytotoxicity at 10 µM of -3.23%.
Work on `COCCNC(=O)NC1CCN(c2cnn(C)c2)C1` (configuration not stated) yielded a cytotoxicity at 10 µM of 6%.
`O=C(c1cc2c([nH]c1=O)CCC2)N1CCCC1c1cccnc1` (configuration not stated) gave a cytotoxicity at 10 µM of -5.79%.
`CSc1ccc(CNC2CCN(CCc3ccncc3)CC2)cc1` showed a cytotoxicity at 10 µM of -8.14%.
`Cc1ccc(CNCCS(=O)(=O)N2CCOCC2)cc1C` gave a cytotoxicity at 10 µM of 1.41%.
`Cc1nc(CNC(=O)[C@@H]2CCCN2C(=O)OC(C)(C)C)cs1` gave a cytotoxicity at 10 µM of -0.602%.
Compound `Cc1nc(CNCC2CCCN2c2cccnn2)oc1C` (configuration not stated) has a cytotoxicity at 10 µM of -3.31%.
For `O=C(NCCCn1nc2ccccn2c1=O)NC(C1CC1)C1CC1`, the cytotoxicity at 10 µM was 2.74%.
For `Cn1cc(NC(=O)NCc2ccsc2)ccc1=O`, the cytotoxicity at 10 µM was -10.2%.
`Cc1ccc(C2CN(Cc3cnc(-c4cccnc4)s3)CCO2)o1` (configuration not stated) gave a cytotoxicity at 10 µM of -10.9%.
In the case of `CC1CCN(S(=O)(=O)N2CCn3cccc3C2C)CC1` (configuration not stated), the cytotoxicity at 10 µM is reported as -0.224%.
Work on `NC(=O)NC(=O)CCn1ccc(-c2ccc(F)cc2)n1` yielded a cytotoxicity at 10 µM of 4.19%.
With `CN(C)C(=O)Cc1ccccc1NCc1cccc(F)c1F` the cytotoxicity at 10 µM was 9.03%.
Compound `COc1cc(F)cc2sc(NC(=O)COCC3CCCO3)nc12` (configuration not stated) has a cytotoxicity at 10 µM of -5.07%.
Compound `Cn1cc(C(=O)N2CCOc3cc(F)ccc32)ccc1=O` has a cytotoxicity at 10 µM of -2.55%.
`COc1ccc(Cc2ncc3c(n2)CN(C(=O)CO)C3)cc1` gave a cytotoxicity at 10 µM of 0.624%.
`O=C(c1ccc(C(F)(F)F)cc1)N1C[C@@H](CN2CCCCC2)[C@@H](CO)C1` gave a cytotoxicity at 10 µM of 0.313%.
Work on `CCOCCCNC(=O)C1CCC(=O)N(CCc2ccc(Cl)cc2)C1` (configuration not stated) yielded a cytotoxicity at 10 µM of -0.591%.
`COC1CCN(S(=O)(=O)N2CCCC(c3cccc(C(=O)O)c3)C2)CC1` (configuration not stated) gave a cytotoxicity at 10 µM of 1.83%.
Work on `Cc1ccc(C(C(=O)NCCc2nc(C)cc(=O)[nH]2)N(C)C)cc1` (configuration not stated) yielded a cytotoxicity at 10 µM of 1.92%.
With `COCc1nc(CNC(=O)c2cc(C)c(C)[nH]c2=O)no1` the cytotoxicity at 10 µM was 4.19%.
Work on `CCNc1ncc(C(=O)N(C)Cc2nc3ccccc3n2C)cn1` yielded a cytotoxicity at 10 µM of 6.09%.
Compound `O=C(c1ccc(S(=O)(=O)N2CCSCC2)cc1)N1CCC(O)C1` (configuration not stated) has a cytotoxicity at 10 µM of 4.91%.
For `Cc1cc(C)c2ncn(CC(C)(C)CO)c(=O)c2c1`, the cytotoxicity at 10 µM was 15.4%.
Work on `CCN(CC)CCNCc1cc(O)c2cc(C)ccc2n1` yielded a cytotoxicity at 10 µM of 0.749%.
`O=C(CN1CCN(CC2CCOc3ccccc3C2)CC1)N1CCCC1` (configuration not stated) showed a cytotoxicity at 10 µM of -4.02%.
`CCc1ccc(CN2CCN(C(=O)C(C)C)[C@@H]3CS(=O)(=O)C[C@@H]32)cc1` showed a cytotoxicity at 10 µM of 2.11%.
For `CCc1nc(C)c(C(=O)N(C)Cc2cnn(-c3cccc(OC)c3)c2)s1`, the cytotoxicity at 10 µM was 11.7%.
`c1cncc(Cc2nnc3n2CCN(CC2CCCNC2)CC3)c1` (configuration not stated) gave a cytotoxicity at 10 µM of 2.1%.
In the case of `Cc1ccc2nc(C3CCCN3Cc3cccc(CCN)c3)[nH]c2c1` (configuration not stated), the cytotoxicity at 10 µM is reported as -7.01%.
In the case of `CCc1cn[nH]c1C1CCN(C(=O)c2cc(C#N)c(=O)[nH]c2C)CC1`, the cytotoxicity at 10 µM is reported as 2.39%.
`O=C(c1ccccc1)N1CCN(CC2CCOc3ccccc3C2)CC1` (configuration not stated) gave a cytotoxicity at 10 µM of -0.966%.
Compound `CCOc1ccc(CCCC(=O)N2CC[C@H](NC(C)=O)C2)cc1C` has a cytotoxicity at 10 µM of -16%.
Compound `Cc1cnc(N2CCN(C)CC2)nc1-c1ccnn1C` has a cytotoxicity at 10 µM of 6.3%.
Work on `Cc1cc(CNc2cccc(Cl)c2C)no1` yielded a cytotoxicity at 10 µM of -2.4%.
For `CCCNC(=O)CNc1ccc(C(=O)N2CCCCC2C)cc1C` (configuration not stated), the cytotoxicity at 10 µM was -7.67%.
Work on `NC(=O)C1CCN(C(=O)c2ccn(-c3ccc(F)cc3)n2)C1` (configuration not stated) yielded a cytotoxicity at 10 µM of -6.02%.
Compound `CC(Cc1ccco1)NC(=O)Nc1ccc(N2CCOCC2)nc1` (configuration not stated) has a cytotoxicity at 10 µM of 0.813%.
With `Cc1cnn(CC2CN(c3cnc4ccccc4n3)CCO2)c1` (configuration not stated) the cytotoxicity at 10 µM was 2.02%.
Compound `O=C1CCc2cc(-c3csc(CCN4CCCC4=O)n3)ccc2N1` has a cytotoxicity at 10 µM of -6.64%.
With `c1ccc(Oc2cc(CNCC3CNc4ccnn4C3)ccn2)cc1` (configuration not stated) the cytotoxicity at 10 µM was 3.1%.
In the case of `Cc1cc(CN2CC[C@H]3[C@H]2CCN3S(C)(=O)=O)oc1C`, the cytotoxicity at 10 µM is reported as -1.69%.
With `Cc1ccc(CN2CCC[C@]3(C(=O)O)CN(c4ncccn4)C[C@@H]3C2)o1` the cytotoxicity at 10 µM was -11.3%.
With `CC(C)N1[C@H](CN2CCCC2)C[C@@H]2CN(C(=O)c3ccoc3)CC[C@@H]21` the cytotoxicity at 10 µM was -135%.
`CN(C)CCOCc1nnc2n1CCN(Cc1ccco1)CC2` showed a cytotoxicity at 10 µM of 2.19%.
`COCCN1CCC2(CC1)CC(c1cccnc1)CO2` (configuration not stated) gave a cytotoxicity at 10 µM of -3.21%.
In the case of `O=C(CN1CCC[C@H]1C(=O)O)NCCOc1cccc(Cl)c1`, the cytotoxicity at 10 µM is reported as -22.6%.
Compound `CC(C)C(=O)NC1COC2(CCN(Cc3cccnc3)CC2)C1` (configuration not stated) has a cytotoxicity at 10 µM of 2.11%.
Compound `CCOC(=O)c1n[nH]cc1-c1cncn1CCCn1nc(C)cc1C` has a cytotoxicity at 10 µM of -2.73%.
Work on `CC[C@@H]1N(Cc2nccs2)CCC[C@]12CCC(=O)N2CCOC` yielded a cytotoxicity at 10 µM of 2.49%.
With `O=C(C1CCC1)N1C2CCC(O)(CC2)C1CN1CCOCC1` (configuration not stated) the cytotoxicity at 10 µM was -1.63%.
